Results published in ChEMBL document CHEMBL3856258, “Phosphonate-based irreversible inhibitors of human γ-glutamyl transpeptidase (GGT). GGsTop is a non-toxic and highly selective inhibitor with critical electrostatic interaction with an active-site residue Lys562 for enhanced inhibitory activity” (Bioorg Med Chem, 2016).

Assays:
[1] = tested on: Salmonella typhimurium; assay: Genotoxicity in Salmonella typhimurium TA100 assessed as number of revertant colonies per plate at 20.6 ug/plate after 20 mins in absence of S9 fraction by Ames test (reference value: 123); format: toxicity, organism-based; details: salmonella enterica subsp. enterica serovar typhimurium
[2] = tested on: Salmonella typhimurium; assay: Genotoxicity in Salmonella typhimurium TA100 assessed as number of revertant colonies per plate at 61.7 ug/plate after 20 mins in absence of S9 fraction by Ames test (reference value: 123); format: toxicity, organism-based; details: salmonella enterica subsp. enterica serovar typhimurium
[3] = tested on: Salmonella typhimurium; assay: Genotoxicity in Salmonella typhimurium TA100 assessed as number of revertant colonies per plate at 5000 ug/plate after 20 mins in absence of S9 fraction by Ames test (reference value: 123); format: toxicity, organism-based; details: salmonella enterica subsp. enterica serovar typhimurium
[4] = tested on: Salmonella typhimurium; assay: Genotoxicity in Salmonella typhimurium TA1535 assessed as number of revertant colonies per plate at 61.7 ug/plate after 20 mins in absence of S9 fraction by Ames test (reference value: 15); format: toxicity, organism-based; details: salmonella enterica subsp. enterica serovar typhimurium
[5] = tested on: Salmonella typhimurium; assay: Genotoxicity in Salmonella typhimurium TA1535 assessed as number of revertant colonies per plate at 556 ug/plate after 20 mins in absence of S9 fraction by Ames test (reference value: 15); format: toxicity, organism-based; details: salmonella enterica subsp. enterica serovar typhimurium
[6] = tested on: Salmonella typhimurium; assay: Genotoxicity in Salmonella typhimurium TA1537 assessed as number of revertant colonies per plate at 185 ug/plate after 20 mins in absence of S9 fraction by Ames test (reference value: 9); format: toxicity, organism-based; details: salmonella enterica subsp. enterica serovar typhimurium
[7] = tested on: Salmonella typhimurium; assay: Genotoxicity in Salmonella typhimurium TA100 assessed as number of revertant colonies per plate at 61.7 ug/plate after 20 mins in presence of S9 fraction by Ames test (reference value: 142); format: toxicity, organism-based; details: salmonella enterica subsp. enterica serovar typhimurium
[8] = tested on: Salmonella typhimurium; assay: Genotoxicity in Salmonella typhimurium TA100 assessed as number of revertant colonies per plate at 1667 ug/plate after 20 mins in presence of S9 fraction by Ames test (reference value: 142); format: toxicity, organism-based; details: salmonella enterica subsp. enterica serovar typhimurium
[9] = tested on: Salmonella typhimurium; assay: Genotoxicity in Salmonella typhimurium TA1535 assessed as number of revertant colonies per plate at 185 ug/plate after 20 mins in presence of S9 fraction by Ames test (reference value: 13); format: toxicity, organism-based; details: salmonella enterica subsp. enterica serovar typhimurium
[10] = tested on: Salmonella typhimurium; assay: Genotoxicity in Salmonella typhimurium TA1535 assessed as number of revertant colonies per plate at 556 ug/plate after 20 mins in presence of S9 fraction by Ames test (reference value: 13); format: toxicity, organism-based; details: salmonella enterica subsp. enterica serovar typhimurium
[11] = tested on: Salmonella typhimurium; assay: Genotoxicity in Salmonella typhimurium TA1535 assessed as number of revertant colonies per plate at 1667 ug/plate after 20 mins in presence of S9 fraction by Ames test (reference value: 13); format: toxicity, organism-based; details: salmonella enterica subsp. enterica serovar typhimurium
[12] = tested on: Escherichia coli; assay: Genotoxicity in Escherichia coli WP2uvrA assessed as number of revertant colonies per plate at 185 ug/plate after 20 mins in presence of S9 fraction by Ames test (reference value: 26); format: toxicity; details: s9, 20 min
[13] = tested on: Salmonella typhimurium; assay: Genotoxicity in Salmonella typhimurium TA98 assessed as number of revertant colonies per plate at 20.6 ug/plate after 20 mins in presence of S9 fraction by Ames test (reference value: 26); format: toxicity, organism-based; details: salmonella enterica subsp. enterica serovar typhimurium
[14] = tested on: Salmonella typhimurium; assay: Genotoxicity in Salmonella typhimurium TA1537 assessed as number of revertant colonies per plate at 185 ug/plate after 20 mins in presence of S9 fraction by Ames test (reference value: 15); format: toxicity, organism-based; details: salmonella enterica subsp. enterica serovar typhimurium
[15] = Cytotoxicity against CHL cells assessed as growth rate at 2.16 ug/ml preincubated for 6 hrs followed by 18 hrs incubation in fresh medium in absence of S9 fraction by MTT assay relative to control; format: toxicity, cell-based, Cricetulus griseus; details: chinese hamster, read-out: Activity
[16] = Cytotoxicity against CHL cells assessed as growth rate at 5.41 ug/ml preincubated for 6 hrs followed by 18 hrs incubation in fresh medium in absence of S9 fraction by MTT assay relative to control; format: toxicity, cell-based, Cricetulus griseus; details: chinese hamster, read-out: Activity
[17] = Cytotoxicity against CHL cells assessed as growth rate at 33.8 ug/ml preincubated for 6 hrs followed by 18 hrs incubation in fresh medium in absence of S9 fraction by MTT assay relative to control; format: toxicity, cell-based, Cricetulus griseus; details: chinese hamster, read-out: Activity
[18] = Cytotoxicity against CHL cells assessed as growth rate at 84.5 ug/ml preincubated for 6 hrs followed by 18 hrs incubation in fresh medium in absence of S9 fraction by MTT assay relative to control; format: toxicity, cell-based, Cricetulus griseus; details: chinese hamster, read-out: Activity
[19] = Cytotoxicity against CHL cells assessed as growth rate at 528 ug/ml preincubated for 6 hrs followed by 18 hrs incubation in fresh medium in absence of S9 fraction by MTT assay relative to control; format: toxicity, cell-based, Cricetulus griseus; details: chinese hamster, read-out: Activity
[20] = Cytotoxicity against CHL cells assessed as growth rate at 33.8 ug/ml preincubated for 6 hrs followed by 18 hrs incubation in fresh medium in presence of S9 fraction by MTT assay relative to control; format: toxicity, cell-based, Cricetulus griseus; details: chinese hamster, read-out: Activity
[21] = Cytotoxicity against CHL cells assessed as growth rate at 528 ug/ml preincubated for 6 hrs followed by 18 hrs incubation in fresh medium in presence of S9 fraction by MTT assay relative to control; format: toxicity, cell-based, Cricetulus griseus; details: chinese hamster, read-out: Activity
[22] = Cytotoxicity against CHL cells assessed as growth rate at 3300 ug/ml preincubated for 6 hrs followed by 18 hrs incubation in fresh medium in presence of S9 fraction by MTT assay relative to control; format: toxicity, cell-based, Cricetulus griseus; details: chinese hamster, read-out: Activity
[23] = Cytotoxicity against CHL cells assessed as growth rate at 5.41 ug/ml after 24 hrs in absence of S9 fraction by MTT assay relative to control; format: toxicity, cell-based, Cricetulus griseus; details: chinese hamster, read-out: Activity
[24] = Cytotoxicity against CHL cells assessed as growth rate at 33.8 ug/ml after 24 hrs in absence of S9 fraction by MTT assay relative to control; format: toxicity, cell-based, Cricetulus griseus; details: chinese hamster, read-out: Activity
[25] = Cytotoxicity against CHL cells assessed as structural aberrations at 825 ug/ml preincubated for 6 hrs followed by 18 hrs incubation in fresh medium in absence of S9 fraction by Giemsa-staining-based microscopic analysis; format: toxicity, cell-based, Cricetulus griseus; details: chinese hamster
[26] = Cytotoxicity against CHL cells assessed as structural aberrations at 3300 ug/ml preincubated for 6 hrs followed by 18 hrs incubation in fresh medium in absence of S9 fraction by Giemsa-staining-based microscopic analysis; format: toxicity, cell-based, Cricetulus griseus; details: chinese hamster
[27] = Cytotoxicity against CHL cells assessed as chromatid gap at 3300 ug/ml preincubated for 6 hrs followed by 18 hrs incubation in fresh medium in absence of S9 fraction by Giemsa-staining-based microscopic analysis; format: toxicity, cell-based, Cricetulus griseus; details: chinese hamster
[28] = Cytotoxicity against CHL cells assessed as structural aberrations at 1650 ug/ml after 24 hrs by Giemsa-staining-based microscopic analysis; format: toxicity, cell-based, Cricetulus griseus; details: chinese hamster
[29] = Cytotoxicity against CHL cells assessed as chromatid gap at 3300 ug/ml after 24 hrs by Giemsa-staining-based microscopic analysis; format: toxicity, cell-based, Cricetulus griseus; details: chinese hamster
[30] = Cytotoxicity against human CCD-1059SK cells assessed as morphological change up to 1 mM after 24 hrs by inverted microscopic analysis; format: toxicity, cell-based
Procedure, shortened: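 Human skin fibroblasts (CCD-1059SK), passages 10–20, grown in DMEM with 10% FBS and antibiotics at 37 °C under 5% CO2. Plated at 3 × 10^4 cells/mL on chamber slides and pre-incubated 24 h. Then exposed 24 h to 0, 5, 10, 20, 50 or 1000 µM in DMEM (from aqueous solution); water-only control. Morphology checked by inverted microscopy.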

[31] = Cytotoxicity against CHL cells assessed as number of cells with numerical aberrations at 825 ug/ml preincubated for 6 hrs followed by 18 hrs incubation in fresh medium in presence of S9 fraction by Giemsa-staining-based microscopic analysis relative to control; format: toxicity, cell-based, Cricetulus griseus; details: chinese hamster

SMILES: COP(=O)(CCC(N)C(=O)O)Oc1cccc(CC(=O)O)c1 (stereo unspecified)
- Activity [1]: 120
- Activity [2]: 148
- Activity [3]: 123
- Activity [4]: 8
- Activity [5]: 8
- Activity [6]: 12
- Activity [7]: 133
- Activity [8]: 131
- Activity [9]: 13
- Activity [10]: 12
- Activity [11]: 8
- Activity [12]: 28
- Activity [13]: 29
- Activity [14]: 12
- viability at 18 h, 2.16 ug/ml [15]: 103%
- viability at 18 h, 5.41 ug/ml [16]: 103%
- viability at 18 h, 33.8 ug/ml [17]: 103%
- viability at 18 h, 84.5 ug/ml [18]: 102%
- viability at 18 h, 528 ug/ml [19]: 101%
- viability at 18 h, 33.8 ug/ml [20]: 101%
- viability at 18 h, 528 ug/ml [21]: 95.2%
- viability at 18 h, 3300 ug/ml [22]: 96.8%
- viability at 24 h, 5.41 ug/ml [23]: 105%
- viability at 24 h, 33.8 ug/ml [24]: 105%
- Activity [25]: 3%
- Activity [26]: 1%
- Activity [27]: 0%
- Activity [28]: 1%
- Activity [29]: 0%
- Activity [30]: Non-Toxic
- Activity [31]: 1%
